In paper PMC10134466 (ACS Omega, 2023):

Columns and labels:
[1] = system: BT-474 human breast ductal carcinoma cells; assay: 2D dose–response assay; assay type: cell-based; conditions: 24 h treatment, n = 3/dose
How it was run: (§1)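 Cells were trypsinized, seeded at 250,000 cells/mL in 96-well plates and cultured 24 h before dosing. Test compound was dissolved in 100% DMSO and serially diluted 1:2 in media to 5000–40 μg/mL dosing solutions, which were diluted 10-fold in the well (final DMSO ≤1%), in triplicate. Plates were incubated 24 h at 37 °C, 5% CO2, then viability was read by CCK-8. Controls: cell-free media and untreated cells. Absolute IC50 was calculated.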

BT-474 3D spheroids = assay: 3D dose–response assay, liquid-overlay spheroids; assay type: cell-based, human; conditions: 24 h treatment, n = 3/dose
How it was run: (§2)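 Spheroids formed by liquid overlay: 250,000 cells/mL in round-bottom nonadherent wells with 2.5% v/v Matrigel, centrifuged 10 min at 1000 rpm, then matured 4 days. Test compound DMSO stocks were serially diluted 1:2 to 10,000–80 μg/mL and diluted 10-fold in wells (final DMSO ≤1% v/v), in triplicate. Incubation 24 h at 37 °C, 5% CO2; viability by CellTiter 3D luminescence. Absolute IC50 by nonlinear regression.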

sheep erythrocytes = assay: Hemolytic activity; assay type: cell-based; conditions: sheep RBC 2% v/v, 37 °C, 1 h
How it was run: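 Fresh sheep RBCs were washed in PBS pH 7.4 until the supernatant was clear, with 1000 rpm, 8 min spins. RBCs were exposed to test compound at 2000–5 μg/mL in PBS containing 5% DMSO, then centrifuged 1000 rpm, 8 min at RT. Supernatant absorbance was read at 540 nm, with 630 nm background. Controls: PBS/5% DMSO (negative) and 1% v/v Triton X-100 (positive).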

MDA-MB-231 cells = assay: CellTox Green cytotoxicity assay: cell lysis; assay type: cell-based, human; conditions: dosed at IC50; 1, 6, 12, 24 h post exposure
CCD1065SK HDF = assay: 2D dose–response assay; assay type: cell-based, human; conditions: 24 h treatment, nontumorigenic fibroblasts
How it was run: as §1

[2] = system: MDA-MB-231 triple negative human breast adenocarcinoma cells; assay: 2D dose–response assay; assay type: cell-based; conditions: 24 h treatment, n = 3/dose
How it was run: as §1

[3] = system: MCF-7 human breast epithelial adenocarcinoma cells; assay: 2D dose–response assay; assay type: cell-based; conditions: 24 h treatment, n = 3/dose
How it was run: as §1

BT-474 cells = assay: CellTox Green cytotoxicity assay: cell lysis; assay type: cell-based, human; conditions: dosed at IC50; 1, 6, 12, 24 h post exposure
MDA-MB-231 3D spheroids = assay: 3D dose–response assay, liquid-overlay spheroids; assay type: cell-based, human; conditions: 24 h treatment, n = 3/dose
How it was run: as §2

erythrocytes = conditions: therapeutic dose used for viral inactivation; cited from earlier work
[4] = system: nontumorigenic keratinocytes; conditions: 30 μM; cited from earlier work
[5] = Critical micelle concentration; assay type: physicochemical; conditions: 0.1 M NaHCO3, pH 8.7, 22 °C
How it was run: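 Surface tension across a concentration series was measured by Wilhelmy platinum-plate tensiometry on freshly prepared samples, in triplicate. Separate linear regressions were fitted to the declining and flat regions of the surface tension–concentration curve; their intersection gave the CMC.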

[6] = system: AU565 human breast adenocarcinoma cells; assay: 2D dose–response assay; assay type: cell-based; conditions: 24 h treatment, n = 3/dose
How it was run: as §1

osteoblasts = conditions: 5 μM; cited from earlier work
HeLa cells = conditions: cited from earlier work

| IC50 2D monolayer BT-474 [1] [µg/mL] | IC50 3D spheroids BT-474 (BT-474 3D spheroids) [µg/mL] | IC50 2D monolayer MDA-MB-231 [2] [µg/mL] | IC50 2D monolayer MCF-7 [3] [µg/mL] | IC50 3D spheroids MDA-MB-231 (MDA-MB-231 3D spheroids) [µg/mL] | CMC [5] [µg/mL] | IC50 2D monolayer AU565 [6] [µg/mL] | Substance | IC50 erythrocytes (50% of RBCs lysed) (sheep erythrocytes) [µg/mL] | extent of cell lysis, MDA-MB-231 (MDA-MB-231 cells) | IC50 2D monolayer CCD1065SK HDF (CCD1065SK HDF) [µg/mL] | extent of cell lysis, BT-474 (BT-474 cells) | concentration at which rapid lysis of erythrocytes occurred (erythrocytes) [µM] | cell viability, nontumorigenic keratinocytes [4] [%] | cell viability, osteoblasts (osteoblasts) [%] | IC50 toward HeLa cells (HeLa cells) [µg/mL] |
| --- | --- | --- | --- | --- | --- | --- | --- | --- | --- | --- | --- | --- | --- | --- | --- |
| 21 | 330 | 84 | 24 | 140 | 9.5 | 110 | Surfactin [Compound 1, reference compound] | 38 | cell lysis of both BT-474 and MDA-MB-231 cells was observed | 180 | cell lysis of both BT-474 and MDA-MB-231 cells was observed | 40 | 100 | 100 |  |
|  |  |  |  |  |  |  | C15-surfactin |  |  |  |  |  |  |  | 25.2 |
|  |  |  |  |  |  |  | C15-surfactin-O-methyl ester |  |  |  |  |  |  |  | 47.7 |
